Consider 18 compounds from ChEMBL document CHEMBL4130532, “Camellianols A-G, Barrigenol-like Triterpenoids with PTP1B Inhibitory Effects from the Endangered Ornamental Plant Camellia crapnelliana” (J Nat Prod, 2017).

A word on the IC50: it is the concentration at which inhibition is half-maximal.

Series [1] concerns the target T1, Tyrosine-protein phosphatase non-receptor type 1 (Homo sapiens, UniProt P18031).
T1 sequence (P18031 whole entry): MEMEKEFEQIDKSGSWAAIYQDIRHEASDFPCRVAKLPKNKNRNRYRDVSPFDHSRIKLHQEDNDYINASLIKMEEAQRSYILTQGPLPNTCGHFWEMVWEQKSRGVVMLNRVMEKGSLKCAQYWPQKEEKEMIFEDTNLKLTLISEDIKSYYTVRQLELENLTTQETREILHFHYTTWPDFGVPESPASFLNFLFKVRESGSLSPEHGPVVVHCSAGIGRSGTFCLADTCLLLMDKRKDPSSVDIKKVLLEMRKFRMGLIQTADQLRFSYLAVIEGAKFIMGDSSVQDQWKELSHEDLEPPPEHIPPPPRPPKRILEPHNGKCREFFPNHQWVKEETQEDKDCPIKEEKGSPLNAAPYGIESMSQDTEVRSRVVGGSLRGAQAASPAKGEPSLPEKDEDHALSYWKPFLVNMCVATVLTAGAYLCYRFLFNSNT
As to the kind of experiment: Inhibition of recombinant human GST-tagged PTP1B catalytic domain expressed in Escherichia coli BL21 using para-nitrophenyl phosphate as substrate.

The nature of series [2]: Cytotoxicity against human L02 cells assessed as cell viability at 10 uM after 24 hrs by MTS assay relative to control. It counts as cell-based. The note with it: read-out: Activity. The method in brief:
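Human […] L02 cells were seeded and cultured overnight, then exposed to the compound at varying concentrations for 24 h. Medium containing the water-soluble tetrazolium MTS reagent was added, and the cells were incubated at 37 °C for 2 h to read out viability.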
For orientation: Tetrazolium dyes change colour on reduction, which living cells bring about.

For the compound `C/C=C(/C)C(=O)O[C@H]1CC(C)(C)C[C@H]2C3=CC[C@@H]4[C@@]5(C)CC[C@H](O)C(C)(C)[C@@H]5CC[C@@]4(C)[C@]3(C)[C@@H](O)[C@@H](O)[C@@]12CO`, in series [1], the IC50 was determined as 2.56 µM. In series [2], the viability at 24 h, 10 µM was over 90%.
For `CC(C)(O)[C@@H]1CC[C@]2(C)CC[C@]3(C)C(CC[C@@H]4[C@@]5(C)CC[C@H](O)C(C)(C)[C@@H]5CC[C@]43C)[C@H]12` (stereo not given in full), the IC50 in series [1] amounted to 12.4 µM. Besides, in series [2], the viability at 24 h, 10 µM is over 90%.
As for `CC(=O)O[C@@H]1[C@H](O)[C@]2(C)C(=CC[C@@H]3[C@@]4(C)CC[C@H](O)C(C)(C)[C@@H]4CC[C@]32C)[C@@H]2CC(C)(C)C[C@H](O)[C@]12CO`, the IC50 in series [1] came to 47.4 µM. For the same compound, the viability at 24 h, 10 µM in series [2] is over 90%.
The corresponding values for `CC1(C)CC[C@]2(CO)[C@H](O)[C@H](O)[C@]3(C)C(=CC[C@@H]4[C@@]5(C)CC[C@H](O)C(C)(C)[C@@H]5CC[C@]43C)[C@@H]2C1` are 14.4 µM and over 90%.
For the compound `CC1(C)CC[C@]2(C)CC[C@@]3(C)[C@]4(C)CC[C@H]5C(C)(C)[C@@H](O)CC[C@]5(C)[C@H]4[C@H](O)C(=O)[C@]3(O)[C@@H]2C1`, the IC50 in series [1] was determined as 1.34 µM. For the same compound, the viability at 24 h, 10 µM in series [2] was over 90%.
As to `C/C=C(/C)C(=O)OC[C@@]12[C@H](O)[C@H](O)[C@]3(C)C(=CC[C@@H]4[C@@]5(C)CC[C@H](O)C(C)(C)[C@@H]5CC[C@]43C)[C@@H]1CC(C)(C)C[C@@H]2O`, the 50% inhibitory concentration (IC50) in series [1] came to 11.1 µM. Besides, the viability at 24 h, 10 µM in series [2] was over 90%.
The corresponding values for `CC1(C)C[C@H](O)[C@]2(CO)[C@H](O)[C@H](O)[C@]3(C)C(=CC[C@@H]4[C@@]5(C)CCC(=O)C(C)(C)[C@@H]5CC[C@]43C)[C@@H]2C1` are 49.4 µM and over 90%.
The corresponding values for `CC1(C)C[C@H](O)[C@]2(CO)[C@H](O)C[C@]3(C)C(=CC[C@@H]4[C@@]5(C)CC[C@H](O)C(C)(C)[C@@H]5CC[C@]43C)[C@@H]2C1` are 8.93 µM and over 90%.
The like results for `C/C=C(/C)C(=O)O[C@H]1CC(C)(C)C[C@H]2C3=CC[C@@H]4[C@@]5(C)CC[C@H](O)C(C)(C)[C@@H]5CC[C@@]4(C)[C@]3(C)[C@@H](O)[C@@H](OC(C)=O)[C@@]12CO` were, in that order, 4.87 µM and over 90%.
As for `C/C=C(/C)C(=O)O[C@H]1CC(C)(C)C[C@H]2C3=CC[C@@H]4[C@@]5(C)CC[C@H](O)C(C)(C)[C@@H]5CC[C@@]4(C)[C@]3(C)[C@@H](OC(C)=O)[C@@H](O)[C@@]12CO`, the IC50 in series [1] was determined as 7.4 µM. For the same compound, in series [2], the viability at 24 h, 10 µM was over 90%.
With `CC(=O)O[C@@H]1C[C@]2(C)C(=CC[C@@H]3[C@@]4(C)CC[C@H](O)C(C)(C)[C@@H]4CC[C@]32C)[C@@H]2CC(C)(C)C[C@H](O)[C@]12CO`, in series [1], the IC50 is 10.2 µM. Also, the viability at 24 h, 10 µM in series [2] was over 90%.
The like results for `CC(=O)O[C@@H]1[C@H](O)[C@]2(C)C(=CC[C@@H]3[C@@]4(C)CCC(=O)C(C)(C)[C@@H]4CC[C@]32C)[C@@H]2CC(C)(C)C[C@H](O)[C@]12CO` were, in that order, 20 µM and over 90%.
Consider `CC(=O)O[C@H]1[C@@H](O)[C@@]2(CO)[C@@H](O)CC(C)(C)C[C@H]2C2=CC[C@@H]3[C@@]4(C)CCC(=O)C(C)(C)[C@@H]4CC[C@@]3(C)[C@@]21C`, for which the IC50 in series [1] is 44.4 µM. Besides, the viability at 24 h, 10 µM in series [2] is over 90%.
The like results for `C[C@H]1[C@H](C)CC[C@]2(C)CC[C@]3(C)C(=CC[C@@H]4[C@@]5(C)CC[C@H](O)C(C)(C)[C@@H]5CC[C@]43C)[C@H]12` were, in that order, 19.3 µM and over 90%.
Regarding `CC1(C)C[C@H](O)[C@]2(CO)[C@H](O)[C@H](O)[C@]3(C)C(=CC[C@@H]4[C@@]5(C)CC[C@H](O)C(C)(C)[C@@H]5CC[C@]43C)[C@@H]2C1`, the IC50 in series [1] came to 16.8 µM. The viability at 24 h, 10 µM in series [2] was over 90%.
The like results for `C=C(C)[C@@H]1CC[C@]2(C)CC[C@]3(C)[C@H](CC[C@@H]4[C@@]5(C)CC[C@H](O)C(C)(C)[C@@H]5CC[C@]43C)[C@@H]12` [LUPEOL] were, in that order, 3.68 µM and over 90%.
As for `CC1(C)CC[C@]2(C(=O)O)CC[C@]3(C)C(=CC[C@@H]4[C@@]5(C)CC[C@H](O)C(C)(C)[C@@H]5CC[C@]43C)[C@@H]2C1` [OLEANOLIC_ACID], in series [2], the viability at 24 h, 10 µM was over 90%.
In the case of `CC1(C)CC[C@]2(C)CC[C@]3(C)C(=CC[C@@H]4[C@@]5(C)CC[C@H](O)C(C)(C)[C@@H]5CC[C@]43C)[C@@H]2C1` [beta-AMYRIN], the concentration for half-maximal inhibition (IC50) in series [1] is over 100 µM. For the same compound, the viability at 24 h, 10 µM in series [2] is over 90%.
